The source of these data is ChEMBL document CHEMBL4609977, “Synthesis of natural product-like polyprenylated phenols and quinones: Evaluation of their neuroprotective activities” (Bioorg Med Chem, 2020).

pIC50: −log10 of the molar value.

Series [1] deals with SH-SY5Y. Kind of series: Cytotoxicity against human SH-SY5Y cells assessed as effect on cell viability at 10 uM measured after 24 hrs by MTT assay. It is filed as cell-based. The method in brief:
(§1)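 SH-SY5Y cells (ECACC) were seeded at 5.0 × 10⁴ cells/well and grown 24 h in E-MEM/F12 with 0.3% FBS. Compound in DMSO (final <0.5%) was added in serum-free medium without H₂O₂ and incubated 24 h at 37 °C, 5% CO₂. Viability was read by MTT (5 mg/mL, 24 h, A595). Mean ± SD, n = 3.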

Series [2] deals with T1, Amine oxidase [flavin-containing] B (Homo sapiens, UniProt P27338).
T1 sequence (P27338 whole entry): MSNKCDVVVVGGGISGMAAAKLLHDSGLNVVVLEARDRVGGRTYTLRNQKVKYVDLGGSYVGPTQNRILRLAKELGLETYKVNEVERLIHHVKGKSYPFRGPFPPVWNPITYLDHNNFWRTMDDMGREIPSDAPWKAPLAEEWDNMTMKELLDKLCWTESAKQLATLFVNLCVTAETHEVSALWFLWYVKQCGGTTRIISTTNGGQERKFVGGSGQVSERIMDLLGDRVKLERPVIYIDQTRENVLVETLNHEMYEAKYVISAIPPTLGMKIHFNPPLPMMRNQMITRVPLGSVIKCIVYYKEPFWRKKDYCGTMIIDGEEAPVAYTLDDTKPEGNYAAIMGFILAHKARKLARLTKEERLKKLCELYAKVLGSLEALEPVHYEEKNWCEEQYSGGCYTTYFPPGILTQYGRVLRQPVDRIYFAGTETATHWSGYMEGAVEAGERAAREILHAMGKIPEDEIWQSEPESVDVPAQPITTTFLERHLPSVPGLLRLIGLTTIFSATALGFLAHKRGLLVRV
Kind of series: Inhibition of recombinant human MAO-B expressed in baculovirus infected BTI insect cells assessed as reduction in formation of 4-quinolinol using kynuramine as substrate preincubated with substrate for 10 mins followed by enzyme addition and measured after 20 mins by fluorescence based microplate reader assay. To be noted: for pIC50: read-out: IC50.

Series [3] relates to SH-SY5Y. As to the kind of experiment: Neuroprotective activity against H2O2-induced cytotoxicity in human SH-SY5Y cells assessed as increase in cell viability measured after 24 hrs by MTT assay. It is filed as functional, cell-based. Summed up:
(§2)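 SH-SY5Y cells were seeded at 5.0 × 10⁴ cells/well and given 24 h attachment. Compound (DMSO final <0.5%) and H₂O₂ (final 500 μM) were added together in serum-free E-MEM/F12 and left 24 h at 37 °C, 5% CO₂. Viability was by MTT (5 mg/mL, 24 h, absorbance 595 nm). Luteolin was the positive control. Mean ± SD, n = 3; one-way ANOVA with Dunnett's test against H₂O₂ alone.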

Series [4] concerns SH-SY5Y. Kind of series: Neuroprotective activity against H2O2-induced cytotoxicity in human SH-SY5Y cells assessed as increase in cell viability at 10 uM measured after 24 hrs by MTT assay relative to H2O2-treated control. It is filed as functional. The method in brief: as §2
Series [5] concerns the target T1, Amine oxidase [flavin-containing] B. Kind of series: Inhibition of recombinant human MAO-B expressed in baculovirus infected BTI insect cells assessed as reduction in formation of 4-quinolinol at 25 uM using kynuramine as substrate preincubated with substrate for 10 mins followed by enzyme addition and measured after 20 mins by fluorescence based microplate reader assay relative to control.

A short description of series [6]: Solubility of compound at >=25 uM. It is filed as physicochemical.
Series [7] has as its target T1, Amine oxidase [flavin-containing] B. As to the kind of experiment: Mixed inhibition of recombinant human MAO-B expressed in baculovirus infected BTI insect cells at 0.7 to 2.8 uM by Lineweaver-Burk plot analysis.
Series [8] has the same target. As to the kind of experiment: Tight-binding competitive inhibition of recombinant human MAO-B expressed in baculovirus infected BTI insect cells at varying substrate concentration and IC50 of compound by tight-binding inhibition based assay. Summed up: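 For recombinant human MAO-B with kynuramine as substrate (fluorescent 4-quinolinol read-out), IC50 values were determined at different substrate concentrations and then plotted against substrate concentration to assess tight-binding competitive inhibition.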

The nature of series [9]: Cytotoxicity against human SH-SY5Y cells assessed as cell viability at 5 uM measured after 24 hrs by MTT assay relative to control. Particulars: read-out: Activity; call rule not given here. It is filed as cell-based. Summed up: as §1
Series [10] in a line: Cytotoxicity against human SH-SY5Y cells assessed as cell viability at 10 uM measured after 24 hrs by MTT assay relative to control. It is filed as cell-based. To be noted: read-out: Activity. Summed up: as §1
In series [11] the target is T1, Amine oxidase [flavin-containing] B. Kind of series: Mixed inhibition of recombinant human MAO-B expressed in baculovirus infected BTI insect cells at 0.32 to 2.6 uM by Lineweaver-Burk plot analysis.

As to `CC(C)=CCC/C(C)=C/CC/C(C)=C/Cc1c(O)cc(O)c(C=O)c1C`, the Activity entry with SH-SY5Y [1] was “Non-Toxic”; in the series with SH-SY5Y [3], “Dose-dependent effect”; in the series with SH-SY5Y [4], >20%. Moreover, the pIC50 in series [2] was 5.64. For the same molecule, the inhibition at 25 µM in series [5] turned out to be 91.2%.

Consider `CC(C)=CCC/C(C)=C/Cc1c(O)cc(O)c(C=O)c1C`, for which the pIC50 in series [2] was 4.71. Besides, in [5], the inhibition at 25 µM is 77.4%.

`CC(C)=CCc1c(C)c(C=O)c(O)c(CC=C(C)C)c1O`: in [2], the pIC50 is 5.26. In addition, the inhibition at 25 µM in series [5] stood at 84.7%.

`CC(C)=CCC/C(C)=C/Cc1c(C)cc(O)c(O)c1O`: in series [2], the pIC50 was 4.98. Further, the inhibition at 25 µM in series [5] is 88.7%.

`CC(C)=CCc1c(C)cc(O)c(O)c1O`: the inhibition at 25 µM in series [5] was 32.7%.

As for `COc1cc(C)c(C/C=C(\C)CCC=C(C)C)c(OC)c1OC`, the inhibition at 25 µM in series [5] amounted to 5.9%.

As to `COc1c(C)c(CC=C(C)C)c(OC)c(OC)c1OC`, the inhibition at 25 µM in [5] turned out to be 7.2%.

Consider `CC(C)=CCc1c(O)cc(O)c(C=O)c1C`, for which the inhibition at 25 µM in series [5] stood at 36.3%.

In the case of `CC(C)=CCC/C(C)=C/CC1=C(C)C(=O)C(O)=C(O)C1=O`, the pIC50 in [2] was 5.85. In addition, the inhibition at 25 µM in [5] amounted to 92.2%.

For the molecule `CC(C)=CCC/C(C)=C/CC/C(C)=C/Cc1c(C)c(C=O)c(O)c(C/C=C(\C)CC/C=C(\C)CCC=C(C)C)c1O`, in series [2], the IC50 entry is reported as “Nd(Insoluble)”. Moreover, the inhibition at 25 µM in [5] was 48.8%. In series [6], the solubility result is “Insoluble”.

With `CC(C)=CCc1c(O)cc(O)c(C(=O)O)c1C`, the inhibition at 25 µM in [5] was found to be 16.3%.

`COc1c(C)c(C/C=C(\C)CCC=C(C)C)c(OC)c(OC)c1OC`: the inhibition at 25 µM in series [5] was found to be 38%.

As to `CC(C)=CCC/C(C)=C/Cc1c(O)cc(O)c(C(=O)O)c1C`, the inhibition at 25 µM in series [5] was determined as 31.2%.

With `CC(C)=CCC/C(C)=C/Cc1c(C)cc(O)cc1O`, in series [5], the inhibition at 25 µM was 30.7%.

Take `COc1cc(C)c(CC=C(C)C)c(OC)c1OC`: the inhibition at 25 µM in [5] came to 18.6%.

In the case of `COc1cc(C)c(CC=C(C)C)c(OC)c1`, in series [5], the inhibition at 25 µM is 5.4%.

In the case of `CC(C)=CCC/C(C)=C/Cc1c(C)c(C=O)c(O)c(C/C=C(\C)CCC=C(C)C)c1O`, the IC50 entry in [2] is “Nd(Insoluble)”. Also, the inhibition at 25 µM in series [5] came out at 48.1%. Besides, the solubility entry in series [6] was “Insoluble”.

Take `COc1cc(C)c(C/C=C(\C)CC/C=C(\C)CCC=C(C)C)c(OC)c1`: the inhibition at 25 µM in [5] came out at 10.8%.

For the molecule `COc1c(C)c(C/C=C(\C)CC/C=C(\C)CCC=C(C)C)c(OC)c(OC)c1OC`, the inhibition at 25 µM in series [5] is 15.2%.

For `CC(C)=CCC/C(C)=C/CC/C(C)=C/CC1=C(C)C(=O)C(O)=C(O)C1=O`, the “inhibition (INH)” value in series [7] and in [8] was “Active” each time. Moreover, the Activity entry in the series on SH-SY5Y [1] was “Non-Toxic”; with SH-SY5Y [3], “Dose-dependent effect”; in the series with SH-SY5Y [4], >20%. The pIC50 in series [2] was 5.89. Moreover, the inhibition at 25 µM in series [5] was 93.1%.

On to `CC(C)=CCC1=C(C)C(=O)C(O)=C(O)C1=O`, for which the inhibition at 25 µM in [5] was 38.3%.

`CC(C)=CCC/C(C)=C/CC/C(C)=C/Cc1c(C)cc(O)cc1O`: the pIC50 in [2] was 5.04. Besides, in series [9], the viability at 24 h, 5 µM was found to be 63%. The viability at 24 h, 10 µM in [10] was 60%. Besides, in series [5], the inhibition at 25 µM stood at 96.4%.

Regarding `CC(C)=CCC/C(C)=C/CC/C(C)=C/Cc1c(O)cc(O)c(C(=O)O)c1C`, the pIC50 in series [2] is 4.58. Also, in [5], the inhibition at 25 µM was 49.2%.

Take `CC(C)=CCc1c(C)cc(O)cc1O`: in series [5], the inhibition at 25 µM was determined as 4.2%.

As to `COc1cc(C)c(C/C=C(\C)CC/C=C(\C)CCC=C(C)C)c(OC)c1OC`, the inhibition at 25 µM in series [5] was 34.9%.

`CC(C)=CCC/C(C)=C/CC/C(C)=C/Cc1c(C)cc(O)c(O)c1O`: the values for the Activity result with SH-SY5Y [1], in the series on SH-SY5Y [3] and with SH-SY5Y [4] were “Non-Toxic”, “Dose-dependent effect” and >20%, respectively. Besides, the “inhibition (INH)” value in series [11] and in series [8] was “Active” each time. The pIC50 in series [2] was 5.89. Besides, the inhibition at 25 µM in series [5] amounted to 97.8%.
